The results in this text go back to ChEMBL document CHEMBL3351839, “Design, synthesis, in silico molecular docking and biological evaluation of novel oxadiazole based thiazolidine-2,4-diones bis-heterocycles as PPAR-γ agonists” (Eur J Med Chem, 2014).

The structures appear in SMILES notation. pIC50: −log10 of the molar value. Calls of active or inactive are those of the source. The calls are words filed in the database; no cut-off is given here.

Series [1] deals with Rattus norvegicus. Briefly: Antidiabetic activity in streptozotocin induced diabetic Albino Wistar rat model assessed as blood glucose level at 36 mg/kg, po by glucose oxidase method. It is filed as functional. The essentials:
(§1)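 STZ 60 mg/kg i.p. (freshly made in 0.1 M citrate buffer pH 4.5) to overnight-fasted rats, 5% glucose to drink overnight; diabetic if blood glucose >250 mg/dL on day 3. […] Mean ± SEM, n=5; one-way ANOVA with Dunnett's t test.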

The subject of series [2] is 3T3-L1. Briefly: Increase in PPARgamma gene expression in mouse 3T3L1 cells at 10 uM incubated for 24 hrs by real-time PCR method relative to untreated control. Format: functional. The essentials: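 3T3-L1 cells in DMEM with 10% calf serum, seeded 24 h ahead in 24-well plates, exposed to 10 µM compound 24 h at 37 °C, 5% CO2; DMSO vehicle as negative control. RNA extracted, reverse transcribed, qPCR in triplicate, repeated twice; relative PPAR-γ transcript by Ct method normalised to β-actin.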
Background: Real-time PCR tracks product formation cycle by cycle.

For series [3], the system named is Rattus norvegicus. Briefly: Antidiabetic activity in streptozotocin induced diabetic Albino Wistar rat model assessed as blood glucose level dosed orally at equimolar dose of Pioglitazone by glucose oxidase method. It is filed as functional. In outline: as §1
The species entered for series [4] is Rattus norvegicus. Briefly: Antidiabetic activity in streptozotocin induced diabetic Albino Wistar rat model assessed as reduction in blood glucose level by oral glucose tolerance test. It is filed as functional, organism-based. The essentials: (§2)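 STZ-diabetic rats (60 mg/kg i.p.; glucose >250 mg/dL on day 3) given compound orally as 0.25% CMC suspension, then oral glucose tolerance and insulin tolerance tests, blood glucose followed over time. Groups: normal control, normal + compound, diabetic control, treated diabetic. Mean ± SEM of five observations; one-way ANOVA, Dunnett's t test.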

For series [5], the system named is Rattus norvegicus. Briefly: Antidiabetic activity in streptozotocin induced diabetic Albino Wistar rat model assessed as reduction in blood glucose level measured 90 mins after insulin dosing by insulin tolerance test. Format: functional, organism-based. In outline: as §2
Series [6] deals with Rattus norvegicus. Briefly: Toxicity in normal Albino Wistar rat assessed as increase in body weight dosed for 15 days. It is filed as organism-based. To be noted: in vivo, 360 h. The essentials:
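Normal and STZ-diabetic Wistar rats (STZ 60 mg/kg i.p.) dosed orally daily for 15 days in 0.25% CMC suspension; body weight compared with normal and diabetic controls. Mean ± SEM, n=5; one-way ANOVA with Dunnett's t test.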

The species entered for series [7] is Rattus norvegicus. Briefly: Hepatoprotective effect in streptozotocin induced diabetic Albino Wistar rat model assessed as reduction in serum AST level. It is filed as functional, organism-based. The essentials:
(§3)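 Serum from STZ-diabetic rats (60 mg/kg i.p.) after oral treatment in 0.25% CMC. AST and ALT measured by the Reitman–Frankel method; ALP by the Walter–Schult method with p-nitrophenyl phosphate substrate.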

The species named for series [8] is Rattus norvegicus. Briefly: Hepatoprotective effect in streptozotocin induced diabetic Albino Wistar rat model assessed as reduction in serum ALT level. It is filed as functional, organism-based. In outline: as §3
For series [9], the species on record is Rattus norvegicus. Briefly: Hepatoprotective effect in streptozotocin induced diabetic Albino Wistar rat model assessed as reduction in serum ALP level. It is filed as functional, organism-based. In outline:
as §3

For series [10], the target named is Voltage-gated inwardly rectifying potassium channel KCNH2 (Homo sapiens, UniProt Q12809). Briefly: Inhibition of human ERG.
Chain of Voltage-gated inwardly rectifying potassium channel KCNH2 (Q12809 whole entry): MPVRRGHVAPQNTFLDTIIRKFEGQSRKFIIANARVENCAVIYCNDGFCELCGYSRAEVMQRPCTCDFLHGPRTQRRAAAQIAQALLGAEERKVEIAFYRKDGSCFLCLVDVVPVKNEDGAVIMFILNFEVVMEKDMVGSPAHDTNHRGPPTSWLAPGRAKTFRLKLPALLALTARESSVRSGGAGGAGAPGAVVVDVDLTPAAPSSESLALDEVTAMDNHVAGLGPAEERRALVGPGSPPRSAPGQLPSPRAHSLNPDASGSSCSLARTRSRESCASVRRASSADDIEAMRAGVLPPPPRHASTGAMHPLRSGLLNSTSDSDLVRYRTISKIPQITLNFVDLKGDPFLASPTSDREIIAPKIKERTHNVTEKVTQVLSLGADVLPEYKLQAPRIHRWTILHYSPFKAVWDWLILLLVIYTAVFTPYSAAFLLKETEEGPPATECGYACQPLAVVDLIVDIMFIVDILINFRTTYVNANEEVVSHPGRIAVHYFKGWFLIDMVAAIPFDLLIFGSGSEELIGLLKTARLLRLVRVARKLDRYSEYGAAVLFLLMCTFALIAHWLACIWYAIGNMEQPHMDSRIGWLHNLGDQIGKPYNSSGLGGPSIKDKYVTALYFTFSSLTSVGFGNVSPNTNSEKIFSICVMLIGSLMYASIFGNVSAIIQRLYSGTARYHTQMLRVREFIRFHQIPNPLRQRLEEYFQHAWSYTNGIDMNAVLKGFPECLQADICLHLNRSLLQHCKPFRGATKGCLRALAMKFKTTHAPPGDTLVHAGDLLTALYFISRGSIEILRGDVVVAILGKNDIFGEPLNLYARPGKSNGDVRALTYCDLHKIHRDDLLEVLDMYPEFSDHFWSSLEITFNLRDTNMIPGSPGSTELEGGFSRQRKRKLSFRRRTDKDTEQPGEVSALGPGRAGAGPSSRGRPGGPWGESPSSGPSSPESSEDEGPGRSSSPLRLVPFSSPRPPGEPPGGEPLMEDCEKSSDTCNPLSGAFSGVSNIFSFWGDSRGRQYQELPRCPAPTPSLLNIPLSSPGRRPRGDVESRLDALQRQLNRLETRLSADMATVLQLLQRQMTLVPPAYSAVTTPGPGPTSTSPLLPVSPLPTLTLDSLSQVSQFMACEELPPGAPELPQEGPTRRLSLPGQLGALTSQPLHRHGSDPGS
The species entered for series [11] is Rattus norvegicus. Briefly: Toxicity in streptozotocin induced diabetic Albino Wistar rat model assessed as induction of portal triad inflammation measured 5 hrs post dose by haematoxylin and eosin staining based microscopy. Format: organism-based. The following applies: in vivo.
The species entered for series [12] is Rattus norvegicus. Briefly: Toxicity in streptozotocin induced diabetic Albino Wistar rat model assessed as induction of centrizonal triad inflammation measured 5 hrs post dose by haematoxylin and eosin staining based microscopy. Format: organism-based. To be noted: in vivo.
The species entered for series [13] is Rattus norvegicus. Briefly: Toxicity in streptozotocin induced diabetic Albino Wistar rat model assessed as induction of sinusoidal space dilation measured 5 hrs post dose by haematoxylin and eosin staining based microscopy. The following applies: in vivo. It is filed as organism-based.

Take `CN(CCOc1ccc(CC2SC(=O)NC2=O)cc1)c1ccccn1` (stereo not drawn) [ROSIGLITAZONE]: the Activity in series [1] was found to be 144.2 mg/dL. Besides, the “fold change (FC)” value in series [2] worked out at 1.

As for `O=C1NC(=O)/C(=C\c2ccccc2OCc2nnc(COc3ccc(Cl)cc3Cl)o2)S1`, the Activity was 134 mg/dL in series [3]; “Non-toxic” in series [6]; “Non-toxic” in series [11]; “Non-toxic” in [12]; “Non-toxic” in [13]. In addition, the outcome in series [4], in series [5], in series [7], in series [8] and in series [9] was Active. Further, in [10], the pIC50 (as a rule, −log10 of the IC50, conventionally taken in molar units) is 4.54. In addition, in [2], the “fold change (FC)” value was determined as 2.

On to `COc1cc(/C=C2/SC(=O)NC2=O)ccc1OCc1nnc(-c2ccc(Br)cc2)o1`, for which the Activity in series [3] is 135.2 mg/dL; in series [11], “Non-toxic”; in series [12], “Non-toxic”; in [13], “Non-toxic”. In addition, the outcome in [7], in [8] and in series [9] was Active.

`CCc1ccc(CCOc2ccc(CC3SC(=O)NC3=O)cc2)nc1` (stereo not drawn) [PIOGLITAZONE]: the Activity is 132 mg/dL in [1], “Non-toxic” in series [11], “Toxic” in [12] and “Toxic” in series [13]. Besides, the outcome in [7], in [8] and in series [9] was Active.

For `COc1cc(/C=C2/SC(=O)NC2=O)ccc1OCc1nnc(-c2ccccc2)o1`, the Activity in series [3] was 139.7 mg/dL; in series [11], “Non-toxic”; in series [12], “Non-toxic”; in series [13], “Non-toxic”. Moreover, the result in series [7], in series [8] and in series [9] was Active.

`O=C1NC(=O)/C(=C\c2ccccc2OCc2nnc(-c3ccccc3)o2)S1`: the Activity in series [3] was 139.6 mg/dL; in series [11], “Non-toxic”; in series [12], “Non-toxic”; in series [13], “Non-toxic”. The outcome in series [7], in [8] and in [9] was Active. The “fold change (FC)” value in series [2] is recorded as 2.1.
